# Assay outcomes as filed in PubChem BioAssay.
# procasp7 counter: procaspase-7 activators, primary screen, counter-screen for procaspase-3 activator project, biochemical, absorbance, HTS, human; recombinant procaspase-7, Ac-DEVD-pNA absorbance 405 nm; D23A/D198A/D206A triple mutant, cannot self-cleave; scale: DMSO 0, 5 µM enzyme 100; activation, % at 8.5 µM; 330,000 compounds, 0.093% hits;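 active means percent activation above the screen-wide mean plus 3 SD, cut at about 25% in these data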
#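 System: Procaspase-7 triple mutant (PC-7 D3A); measure: % activation from two-timepoint absorbance difference, scaled to controls; times: 1 h compound preincubation, 2 h substrate cleavage, 25 °C; also added: Ac-DEVD-pNA substrate, 400 µM as added; measured by: Epi-absorbance of released pNA at 405 nm, two timepoints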
# PREPL inhibitor: PREPL enzyme inhibitors, primary screen, biochemical, fluorescence polarization. AID 2751, 2010. Prolyl endopeptidase-like (Homo sapiens), Q4J6C6. recombinant PREPL, fluorescence polarization activity-based probe. 320,000 compounds, 0.68% hits. inhibition, % at 5.96 µM; in the data active means inhibition above about 43%;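 further: 0% = enzyme with DMSO and 100% = wells lacking enzyme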
# LYPLA1 counter: LYPLA1 inhibitors, primary screen, counter-screen for PME1 inhibitor project, biochemical, fluorescence polarization, FP-Rh probe ABPP. Acyl-protein thioesterase 1 (Homo sapiens), O75608. recombinant LYPLA1. inhibition, % at 5.9 µM. 320,000 compounds, 0.16% hits. AID 2174, 2009;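 active means inhibition above the mean of all tested compounds plus 3 SD, set per campaign, cut at about 14% in these data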;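 further: inhibitors block serine hydrolase probe labeling of LYPLA1 so polarization falls; 0% = enzyme with DMSO and 100% = wells lacking LYPLA1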
# LYPLA2 counter: LYPLA2 inhibitors, primary screen, counter-screen for PME1 inhibitor project, biochemical, fluorescence polarization, FP-Rh probe ABPP. recombinant LYPLA2. Acyl-protein thioesterase 2 (Homo sapiens), O95372. 320,000 compounds, 0.38% hits. AID 2177, 2009. inhibition, % at 5.9 µM;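 active means inhibition above the screen-wide mean plus 3 SD, limit set per campaign, cut at about 26% in these data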;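 further: 0% = LYPLA2 with DMSO and 100% = wells lacking LYPLA2 enzyme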
# proCasp3 act: activators of human procaspase-3 D3A mutant, primary screen, biochemical, absorbance, PC-3 D3A mutant, single concentration. Caspase-3 (Homo sapiens), P42574. recombinant procaspase-3 D3A, Ac-DEVD-pNA absorbance 405 nm. activation, % at 8.5 µM. 330,000 compounds, 0.11% hits. AID 463141, 2010;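 active means activation above the mean of all tested compounds plus 3 SD, cut at about 21% in these data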;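 further: 0% = DMSO alone and 100% = DMSO wells spiked with extra 5 µM PC-3 D3A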
# Target sequence (P42574 whole entry D9A/D28A/D175A): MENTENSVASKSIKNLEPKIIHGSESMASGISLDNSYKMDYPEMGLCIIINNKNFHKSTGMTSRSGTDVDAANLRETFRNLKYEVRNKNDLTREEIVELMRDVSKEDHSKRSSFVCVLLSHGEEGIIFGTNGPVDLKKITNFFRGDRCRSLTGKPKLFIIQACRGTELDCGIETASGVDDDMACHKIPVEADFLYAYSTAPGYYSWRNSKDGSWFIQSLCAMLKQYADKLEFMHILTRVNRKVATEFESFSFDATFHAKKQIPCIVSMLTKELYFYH
#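 Assay system: Autoprocessing-dead procaspase-3 D3A mutant enzyme; also added: Ac-DEVD-pNA; doses: one concentration, 8.5 µM nominal, 0.8% DMSO; times: 1 h compound preincubation, 2 h substrate hydrolysis at 25 °C; technique: 405 nm absorbance of p-nitroaniline, reads at 0 and 120 min; measure: % activation between DMSO and enzyme-spiked controls; repeats: single replicate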
# An asterisk follows results filed as active; · = not tested or not shown. In the library only some 1.1% were active in any assay of this set; here they are far more common.
SMILES,procasp7 counter,PREPL inhibitor,LYPLA1 counter,LYPLA2 counter,proCasp3 act
COC(=O)[C@@H](Cc1c[nH]c2ccccc12)NC(=O)c1ccc2c(c1)OCO2,3,0,-3,-7,3
Cc1ccc(C2=NN(C(=O)CN3CCN(C4CCS(=O)(=O)C4)CC3)C(c3ccco3)C2)cc1 (stereo not drawn),7,-91,-6,-3,-2
COc1ccc(OCCn2cc(/C=N/NC(=O)c3ccncc3)c3ccccc32)cc1,-1,35,-7,39*,-3
COc1ccc(S(=O)(=O)Nc2cc(C(C)C)c(O)cc2C)cc1,2,0,2,-3,1
CCCCCCOc1ccc(C(=O)n2cnc(N)n2)cc1,1,72*,1,20,-2
Cc1ccc2nc(NCc3ccccc3)c(C=NCc3cccnc3)c(=O)n2c1,6,11,1,12,7
CC(C)(C)c1ccc(OCC(=O)N/N=C/c2ccc(N3CCOCC3)cc2)cc1,6,65*,4,6,3
C=CCn1c(C)cc(-c2csc(N)n2)c1C,-3,49*,-1,-1,-8
N#Cc1c(NC(=S)NC(=O)c2ccccc2)sc2c1CCN(CCc1ccccc1)C2,-32,65*,-3,4,-25
Cc1ccc(S(=O)(=O)N2CCN(C(=O)Cn3c(=O)cnc4ccccc43)CC2)cc1,-6,11,-1,5,2
O=C(C[n+]1ccc(C(=O)N/N=C/c2ccc(OCc3ccccc3)cc2)cc1)c1ccccc1,-9,50*,-3,-7,1
CCOc1cc(C(c2c(C)[nH][nH]c2=O)c2c(C)[nH][nH]c2=O)ccc1OC(=O)c1cccc([N+](=O)[O-])c1,-2,86*,1,4,0
Cc1cc(C(=O)N/N=C/c2cc(N=Nc3ccccc3)ccc2O)n[nH]1,26*,13,-9,5,18
Cc1ncc(CO)c(/C=N/NC(=O)c2cc3c(s2)CCCC3)c1O,26*,4,-5,-1,31*
O=C(O)c1cccc(NC(=S)NC(=O)c2ccc(-c3ccc(Cl)cc3)o2)c1,-16,-11,-3,28*,-2
Cc1csc(=Nc2c(C)n(C)n(-c3ccccc3)c2=O)n1-c1ccccc1,0,2,6,6,3
Cc1cc2cc(CNC(=O)c3ccco3)ccc2n1C,-16,38,2,2,-10
CC(=O)c1ccccc1OCC(O)CN1CCN(CCN2C(=O)c3cccc4cccc(c34)C2=O)CC1 (stereo not drawn),-2,5,4,39*,0
O=C(c1ccc2nc(-c3ccco3)c(-c3ccco3)nc2c1)N1CCN(c2ncccn2)CC1,-17,61*,1,13,-7
O=S(=O)(O)c1ccc(N2N=C(c3ccccc3)CC2c2ccccc2)cc1 (stereo not drawn),7,-1,1,8,12
CCOc1ccc2[nH]c3c(N4CCN(c5ccccn5)CC4)ncnc3c2c1,-9,68*,-1,3,-19
COc1ccc(-n2c(C)cc(C(=O)COc3ccc(C)nc3[N+](=O)[O-])c2C)cc1,-28,0,5,26*,-16
COc1ccc(Cl)cc1NC(=O)c1nnn(CC(=O)Nc2ccc3c(c2)OCO3)c1N,1,-9,-15,-39,-2
COC(=O)c1ccc(CNC(=O)c2ccc(S(=O)(=O)N3CCCC(C)C3)cc2)cc1 (stereo not drawn),10,2,-3,-4,1
Cn1cnnc1SCc1ccc(C(=O)N=Nc2c(O)n(Cc3ccc(Cl)cc3)c3ccccc23)cc1,-4,22,4,26*,1
CCOc1ccc(NS(=O)(=O)c2ccc(C(=O)NCC(c3ccco3)N(C)C)cc2)cc1 (stereo not drawn),-4,6,-2,1,16
Cc1nc2ccccn2c1CN(C)C(=O)C1CCC(=O)N(CCc2cccc(F)c2)C1 (stereo not drawn),9,2,-3,-2,1
CCc1ccc(CN2CCCC(C(=O)Nc3ccc(-c4cscn4)cc3)C2)o1 (stereo not drawn),-1,-4,2,2,-7
Cc1cc(O)c(C=O)c2c1C(=O)Oc1c(CO)c(O)c3c(c1O2)C(O)OC3=O (stereo not drawn),-10,45*,-4,2,-11
